High-throughput results from PubChem BioAssay.
eIF4H inh: human eIF4H binding inhibitors, primary screen, translation initiation inhibitor project, biochemical, uHTS, fluorescence polarization; inhibition, % at 35 µM; 0.94% of 290,000 active; eIF4H fluorescence polarization binding assay; AID 2012, 2009;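 also: calls also rest on retests at 20 µM and on dose response follow-up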
DNA FID counter-1: compounds displacing fluorescent DNA intercalator, primary screen, artefact control for HCV NS3 helicase inhibitor project, biochemical, FID fluorescence; DNA fluorescent intercalator displacement; AID 1845, 2009; inhibition, % at 7.9 µM; 0.17% of 290,000 active; in the data active = inhibition above about 37%;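 also: 0% = vehicle and 100% = reference compound; higher means more ethidium bromide displaced from hairpin DNA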
HCV NS3 hel inh: inhibitors of HCV NS3 helicase, primary screen, biochemical, Cy5 molecular beacon fluorescence; 0.56% of 290,000 active; AID 1800, 2009; NS3 helicase DNA unwinding; inhibition, % at 10.9 µM;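 active = inhibition above the mean of all tested compounds plus 3 SD, set per campaign, cut at about 35% in these data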;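 also: 0% = DMSO wells and 100% = thioflavine S control wells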
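Assay system – hepatitis C virus NS3 helicase domain fragment enzyme · Buffer or medium – MOPS pH 6.5, MgCl2, DTT, Tween20, BSA · Reagent – Cy5/quencher beacon DNA duplex and ATP to start · Compound – single 10.9 µM dose · Timing – 1 h at 25 °C · Technique – Cy5 beacon fluorescence read at start and 1 h · Measure – % inhibition of unwinding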
MLLE-PAM2 inh: inhibitors of PABP1 MLLE–PAM2 peptide binding, primary screen, biochemical, fluorescence polarization, FITC-PAM2, GST-MLLE; Polyadenylate-binding protein 1 (Homo sapiens), P11940; inhibition, % at 20 µM; 0.36% of 360,000 active; AID 588489, 2011; in the data active = inhibition above about 35%, passing the limit was not always enough;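 also: plate controls were DMSO wells with GST-MLLE for no effect and wells lacking GST-MLLE protein for full effect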
Target sequence (P11940 whole entry, looked up): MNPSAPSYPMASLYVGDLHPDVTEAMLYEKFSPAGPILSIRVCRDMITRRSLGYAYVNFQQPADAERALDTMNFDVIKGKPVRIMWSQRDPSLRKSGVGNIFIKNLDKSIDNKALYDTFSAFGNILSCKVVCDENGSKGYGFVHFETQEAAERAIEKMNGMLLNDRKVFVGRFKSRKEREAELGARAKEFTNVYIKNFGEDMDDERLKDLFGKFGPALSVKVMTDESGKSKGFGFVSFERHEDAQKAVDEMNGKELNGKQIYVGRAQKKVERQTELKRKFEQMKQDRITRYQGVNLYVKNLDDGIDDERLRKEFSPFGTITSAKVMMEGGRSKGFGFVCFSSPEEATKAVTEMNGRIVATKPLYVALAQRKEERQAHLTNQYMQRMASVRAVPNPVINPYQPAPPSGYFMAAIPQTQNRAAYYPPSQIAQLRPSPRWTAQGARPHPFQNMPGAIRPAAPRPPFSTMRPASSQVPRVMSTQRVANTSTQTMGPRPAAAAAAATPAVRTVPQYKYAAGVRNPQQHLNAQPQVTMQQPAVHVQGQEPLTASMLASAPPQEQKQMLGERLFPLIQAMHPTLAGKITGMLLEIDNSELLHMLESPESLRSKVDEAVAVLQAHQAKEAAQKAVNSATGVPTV
PABP polyA inh: PABP poly(A) RNA binding inhibitors, primary screen, biochemical, fluorescence polarization, uHTS. 1% of 290,000 active. inhibition, % at 35 µM;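 also: calls also rest on retests at 20 µM and on dose response follow-up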
HCV core dimer: inhibitors of HCV core protein dimerization, primary screen, biochemical, TR-FRET, high-throughput; TR-FRET GST/Flag-core106 dimerization, 1536-well; inhibition, % at 5 µM; 0.33% of 300,000 active;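 active = inhibition above the mean of all tested compounds plus 3 SD, set per screening campaign, cut at about 45% in these data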
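Assay system: tagged HCV core106 pair (GST and Flag); medium: KF-containing HEPES buffer, pH 7.45, DTT, CHAPS, BSA; also added: Eu donor and XL665 acceptor anti-tag antibodies; dosing: 5 µM single dose; timing: compound-protein-antibody incubation 4 h at 22.5 °C; signal: TR-FRET 671 and 617 nm emission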
NS3 hel confirm: HCV NS3 helicase inhibitors, retest, confirmation, biochemical, Cy5 molecular beacon fluorescence, triplicate | shares compounds with HCV NS3 hel inh | AID 1943, 2009 | 31% of 1,600 active | NS3 helicase DNA unwinding | inhibition, % at 10.9 µM;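 active = inhibition above the mean of all tested compounds plus 3 SD, cutoff set per campaign, cut at about 36% in these data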
DNA FID counter-2: compounds displacing fluorescent DNA intercalator, artefact control for HCV NS3 helicase inhibitor project, biochemical, FID fluorescence, triplicate | shares compounds with HCV NS3 hel inh | 4% of 1,600 active | DNA fluorescent intercalator displacement | inhibition, % at 7.9 µM | AID 1945, 2009; in the data active = inhibition above about 37%;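 also: 0% = vehicle and 100% = reference compound; higher means more displacement of ethidium bromide from the DNA hairpin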
FID counter DR: compounds displacing fluorescent intercalator from DNA, dose response, counter-screen for HCV NS3 helicase inhibitor project, biochemical, fluorescence; shares compounds with HCV NS3 hel inh; fluorescent intercalator displacement from DNA; IC50, µM; 120 tested, under 10 active; AID 2172, 2009
* marks the source's active call; other numbers are inactive results; i = inactive; / = no result shown. Only some compounds are listed: those with a hit (about 2% of all), similar ones and a draw of the others. Unless noted, no rule for the calls is given here.

SMILES	eIF4H inh	DNA FID counter-1	HCV NS3 hel inh	MLLE-PAM2 inh	PABP polyA inh	HCV core dimer	NS3 hel confirm	DNA FID counter-2	others
OC1COCOC1C(O)C1OCOCC1O (centres undefined)	/	/	/	-5	/	/	/	/
O=C(CC[C@H]1O[C@@H](n2cnc3c(NC(=O)c4ccccc4)ncnc32)[C@H](O)[C@@H]1O)N[C@@H](CO)c1ccccc1	/	/	/	4	/	/	/	/
Oc1ccc(-c2csc(Nc3cccc4ccccc34)n2)cc1O	12	8	42*	-50	8	-11	-21	12
Cc1cc(=O)oc2cc(OCC(=O)NC(Cc3c[nH]c4ccc(O)cc34)C(=O)O)c(Cl)cc12 (centres undefined)	34	-24	40*	14	37	-3	0	-24
CN(c1ccccc1)S(=O)(=O)c1ccc(NC(=O)CC(=O)c2ccccc2)cc1	/	/	/	15	/	/	/	/
COCCCn1c(-c2ccco2)nc2ccccc2c1=O	4	-5	8	1	6	0	/	/
CCN1C(=O)[C@H]2[C@@H](c3ccc(C)cc3)N[C@]3(CCCN(Cc4ccco4)C3=O)[C@H]2C1=O	/	/	/	-7	/	/	/	/
O=C(O)c1cc(N/N=C/C=C/c2ccccc2[N+](=O)[O-])ccc1Cl	4	-22	43*	13	24	-5	52*	-3
CC(Oc1ccc2c(-c3ccccc3)cc(=O)oc2c1)C(=O)NC(Cc1c[nH]c2ccc(O)cc12)C(=O)O (centres undefined)	86*	-19	41*	-9	58*	0	39*	-9
C=CCc1cc(Cl)ccc1OCCNCCOC	0	17	-10	1	4	-2	/	/
O=C(Cn1c(=O)oc2cc(S(=O)(=O)N3CCCC3)ccc21)Nc1ccccn1	/	/	/	6	/	/	/	/
COc1ccc(C(=O)c2coc3c2C(=O)C(=O)c2ccccc2-3)cc1	8	-9	41*	4	18	-1	-8	-3
COc1ccc(NC(=O)c2ccco2)cc1NC(=O)c1ccco1	2	-3	6	7	4	-2	/	/
CC1(C)Oc2ccc3ccc(=O)oc3c2/C(=C/NNC(N)=S)C1=O	3	-13	51*	-1	-13	-23	-17	-8
Oc1c(Br)cc(Cl)cc1C=Nc1ccc(N2CCOCC2)cc1	50	5	43*	-45	19	-4	13	13
O=C(COC(=O)c1c2c(nc3ccccc13)/C(=C/c1ccco1)CC2)NC1CCCC1	104	-13	36*	-20	3	/	96*	15	FID counter DR=>79
COC(=O)c1ccc(CSc2ccccc2NC(=S)Nc2cccc(SC)c2)o1	/	/	/	30	/	/	/	/
O=c1c2c(-c3ccco3)csc2nc(SCc2cn3cccnc3n2)n1-c1ccccc1	89*	-28	62*	-7	66*	66*	94*	8	FID counter DR=>79
O=C(Cc1c(F)c(F)c(F)c(F)c1F)Nc1nc(-c2ccccc2)cs1	0	1	13	8	1	-9	/	/
Cc1ccc(C(c2cc(Cl)c3cccnc3c2O)N2CCN(C)CC2)cc1 (centres undefined)	30	-15	42*	48*	26	-5	70*	67*
COc1ccc(C(=O)Nc2ccc3nc4n(c(=O)c3c2)CCCCC4)cc1OC	/	/	/	7	/	/	/	/
